Reference: ChEMBL document CHEMBL4477233, “Discovery of novel TAOK2 inhibitor scaffolds from high-throughput screening” (Bioorg Med Chem Lett, 2016)
Activity calls are given as the source filed them. No cut-off for these calls is given here.

Legend:
[1] = target: T1, Mitogen-activated protein kinase kinase kinase 5 (Homo sapiens) (UniProt Q99683); experiment: Binding affinity to ASK1 (unknown origin) assessed as change in melting temperature at 1 uM by SYPRO orange dye-based DSF analysis
T1 sequence (whole entry): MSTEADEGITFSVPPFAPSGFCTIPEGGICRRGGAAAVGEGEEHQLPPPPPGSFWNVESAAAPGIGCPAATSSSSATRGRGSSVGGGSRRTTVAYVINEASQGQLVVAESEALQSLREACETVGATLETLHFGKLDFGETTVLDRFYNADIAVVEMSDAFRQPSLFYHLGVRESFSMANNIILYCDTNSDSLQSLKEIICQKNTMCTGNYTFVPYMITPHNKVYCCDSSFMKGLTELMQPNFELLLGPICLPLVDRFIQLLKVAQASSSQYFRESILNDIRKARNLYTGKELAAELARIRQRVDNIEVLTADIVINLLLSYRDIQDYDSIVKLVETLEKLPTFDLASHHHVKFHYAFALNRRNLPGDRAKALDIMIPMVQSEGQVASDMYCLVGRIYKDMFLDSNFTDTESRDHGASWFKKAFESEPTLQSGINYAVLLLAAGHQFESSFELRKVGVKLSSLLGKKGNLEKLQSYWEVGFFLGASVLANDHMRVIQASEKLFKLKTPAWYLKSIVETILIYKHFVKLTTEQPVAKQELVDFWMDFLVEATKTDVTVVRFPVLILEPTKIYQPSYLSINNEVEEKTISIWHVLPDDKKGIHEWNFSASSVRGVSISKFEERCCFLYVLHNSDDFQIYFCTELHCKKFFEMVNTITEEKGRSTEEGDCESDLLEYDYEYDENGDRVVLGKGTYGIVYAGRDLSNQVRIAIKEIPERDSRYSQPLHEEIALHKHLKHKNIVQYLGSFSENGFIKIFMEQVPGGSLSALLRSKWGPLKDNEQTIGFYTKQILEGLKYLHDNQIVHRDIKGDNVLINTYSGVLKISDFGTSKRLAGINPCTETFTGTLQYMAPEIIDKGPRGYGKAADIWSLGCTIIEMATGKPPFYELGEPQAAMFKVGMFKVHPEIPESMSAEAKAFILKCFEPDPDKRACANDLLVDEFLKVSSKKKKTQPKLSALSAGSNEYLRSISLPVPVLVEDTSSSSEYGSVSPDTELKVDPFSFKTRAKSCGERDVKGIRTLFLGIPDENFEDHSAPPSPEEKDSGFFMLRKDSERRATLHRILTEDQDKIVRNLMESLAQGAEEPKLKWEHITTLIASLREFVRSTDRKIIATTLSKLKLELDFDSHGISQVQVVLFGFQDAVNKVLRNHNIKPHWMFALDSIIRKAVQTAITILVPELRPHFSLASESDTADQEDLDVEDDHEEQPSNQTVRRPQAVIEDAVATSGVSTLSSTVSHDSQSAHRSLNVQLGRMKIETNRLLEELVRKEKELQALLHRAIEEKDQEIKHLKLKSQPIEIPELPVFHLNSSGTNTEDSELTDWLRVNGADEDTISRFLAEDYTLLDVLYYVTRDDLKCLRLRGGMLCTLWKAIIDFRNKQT
Outline: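 Differential scanning fluorimetry: each compound's melting-temperature shift (ΔTm, °C) was measured on the kinase protein. Compounds giving a TAOK2 ΔTm above 0.5 °C were also run against p38 and ASK1. Selectivity (ΔΔTm) was taken as the TAOK2 ΔTm minus the p38 or ASK1 ΔTm.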

[2] = target: T2, Serine/threonine-protein kinase TAO2 (Homo sapiens) (UniProt Q9UL54); experiment: Inhibition of TAOK2 in human U2OS cells assessed as inhibition of cellular autophagy measured as P62 accumulation at 50 uM after 24 hrs by western blot analysis; assay type: cell-based
T2 sequence (whole entry): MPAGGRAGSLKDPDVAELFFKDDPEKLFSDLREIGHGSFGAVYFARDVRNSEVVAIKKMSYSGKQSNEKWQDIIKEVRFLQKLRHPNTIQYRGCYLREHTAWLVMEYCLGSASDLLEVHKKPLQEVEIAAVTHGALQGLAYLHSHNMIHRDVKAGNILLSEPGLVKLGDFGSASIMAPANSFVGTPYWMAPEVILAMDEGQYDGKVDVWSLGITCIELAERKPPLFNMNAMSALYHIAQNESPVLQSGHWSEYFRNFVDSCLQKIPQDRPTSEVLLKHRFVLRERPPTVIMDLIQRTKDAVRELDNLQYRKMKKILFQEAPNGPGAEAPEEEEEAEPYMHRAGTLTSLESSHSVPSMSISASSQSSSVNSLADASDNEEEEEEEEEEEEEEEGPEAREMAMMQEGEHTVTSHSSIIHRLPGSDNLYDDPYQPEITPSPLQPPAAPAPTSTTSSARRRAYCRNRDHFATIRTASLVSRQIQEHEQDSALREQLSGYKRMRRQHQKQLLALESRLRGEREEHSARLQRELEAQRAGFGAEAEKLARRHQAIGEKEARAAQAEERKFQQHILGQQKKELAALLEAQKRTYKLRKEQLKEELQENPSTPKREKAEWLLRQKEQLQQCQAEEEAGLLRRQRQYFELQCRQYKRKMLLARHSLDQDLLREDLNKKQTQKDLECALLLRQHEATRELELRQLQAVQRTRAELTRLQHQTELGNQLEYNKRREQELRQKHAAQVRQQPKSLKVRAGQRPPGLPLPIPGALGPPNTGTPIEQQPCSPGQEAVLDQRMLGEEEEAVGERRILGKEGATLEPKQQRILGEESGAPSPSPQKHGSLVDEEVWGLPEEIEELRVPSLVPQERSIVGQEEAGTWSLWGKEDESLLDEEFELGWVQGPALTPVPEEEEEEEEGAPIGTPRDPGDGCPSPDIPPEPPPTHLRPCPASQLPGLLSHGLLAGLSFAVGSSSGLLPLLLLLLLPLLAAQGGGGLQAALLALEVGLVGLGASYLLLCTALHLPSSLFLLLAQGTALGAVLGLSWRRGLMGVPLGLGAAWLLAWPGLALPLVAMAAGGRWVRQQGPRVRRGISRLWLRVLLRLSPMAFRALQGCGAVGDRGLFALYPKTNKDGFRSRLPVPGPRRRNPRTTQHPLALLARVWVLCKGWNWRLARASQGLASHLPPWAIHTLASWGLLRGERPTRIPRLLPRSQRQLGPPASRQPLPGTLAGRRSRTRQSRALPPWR
Outline: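 GFP–LC3-expressing U2OS cells were treated for 24 h with compound at 50 µM or with DMSO alone. p62 (SQSTM1) abundance was then assessed by Western blotting as a readout of autophagic degradation.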

[3] = target: T2, Serine/threonine-protein kinase TAO2 (Homo sapiens); experiment: Inhibition of human TAO2; details: concentration not given here
[4] = target: Mitogen-activated protein kinase 8 (Homo sapiens) (UniProt P45983); experiment: Inhibition of human JNK1; details: concentration not given here
[5] = target: RAF proto-oncogene serine/threonine-protein kinase (Homo sapiens) (UniProt P04049); experiment: Inhibition of human RAF-1; details: concentration not given here
[6] = target: Cyclin-dependent kinase 1 (Homo sapiens) (UniProt P06493); experiment: Inhibition of human CDK1; details: concentration not given here
Chain of Cyclin-dependent kinase 1 (Homo sapiens) (P06493 whole entry, looked up): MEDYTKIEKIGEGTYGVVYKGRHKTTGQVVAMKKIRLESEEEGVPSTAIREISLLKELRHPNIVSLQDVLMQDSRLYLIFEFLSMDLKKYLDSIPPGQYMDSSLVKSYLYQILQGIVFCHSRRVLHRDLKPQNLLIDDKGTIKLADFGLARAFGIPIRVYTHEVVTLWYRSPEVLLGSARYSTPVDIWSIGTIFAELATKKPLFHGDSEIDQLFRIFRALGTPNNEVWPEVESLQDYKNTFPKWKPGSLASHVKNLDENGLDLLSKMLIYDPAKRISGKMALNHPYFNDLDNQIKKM

Chain of Mitogen-activated protein kinase 8 (Homo sapiens) (P45983 whole entry): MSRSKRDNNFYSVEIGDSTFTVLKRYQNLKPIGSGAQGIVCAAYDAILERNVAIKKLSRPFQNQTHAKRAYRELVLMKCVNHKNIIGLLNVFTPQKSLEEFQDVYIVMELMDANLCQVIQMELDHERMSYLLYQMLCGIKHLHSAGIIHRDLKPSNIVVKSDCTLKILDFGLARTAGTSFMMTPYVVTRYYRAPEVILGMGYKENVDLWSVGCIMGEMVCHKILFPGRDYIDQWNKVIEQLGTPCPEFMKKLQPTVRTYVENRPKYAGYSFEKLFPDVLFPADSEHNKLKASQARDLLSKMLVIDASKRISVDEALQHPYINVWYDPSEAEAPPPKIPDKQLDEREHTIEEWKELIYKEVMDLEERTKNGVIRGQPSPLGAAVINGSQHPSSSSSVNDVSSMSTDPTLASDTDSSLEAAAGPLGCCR
Chain of RAF proto-oncogene serine/threonine-protein kinase (Homo sapiens) (P04049 whole entry): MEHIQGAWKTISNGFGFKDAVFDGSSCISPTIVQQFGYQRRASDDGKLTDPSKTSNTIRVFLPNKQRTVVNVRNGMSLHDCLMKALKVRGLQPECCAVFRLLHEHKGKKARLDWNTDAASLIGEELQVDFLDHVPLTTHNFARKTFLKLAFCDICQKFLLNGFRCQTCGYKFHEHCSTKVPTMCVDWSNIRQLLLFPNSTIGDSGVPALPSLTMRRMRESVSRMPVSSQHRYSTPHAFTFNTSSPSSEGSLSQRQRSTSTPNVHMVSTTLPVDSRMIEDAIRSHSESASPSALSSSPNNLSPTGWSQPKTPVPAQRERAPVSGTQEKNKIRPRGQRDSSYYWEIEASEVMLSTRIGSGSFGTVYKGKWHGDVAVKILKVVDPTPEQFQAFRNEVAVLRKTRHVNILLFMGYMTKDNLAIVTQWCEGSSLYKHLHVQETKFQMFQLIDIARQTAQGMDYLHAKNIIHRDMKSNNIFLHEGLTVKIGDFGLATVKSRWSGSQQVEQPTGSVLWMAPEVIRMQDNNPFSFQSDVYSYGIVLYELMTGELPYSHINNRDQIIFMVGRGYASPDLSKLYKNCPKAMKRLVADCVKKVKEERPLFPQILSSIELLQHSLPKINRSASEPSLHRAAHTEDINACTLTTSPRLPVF

ΔTm [1]	inhibition [2]	inhibition [3]	inhibition [4]	inhibition [5]	inhibition [6]	SMILES
1.2 °C	–	–	–	–	–	Cc1ccc(NCCCC(=O)N/N=C/c2cc(Br)cc(Br)c2O)cc1
1.2 °C	Active	–	–	–	–	O=C(NCC1COc2ccccc2O1)c1ccc(NC(=O)c2ccco2)cc1 (stereo not drawn)
0 °C	–	–	–	–	–	c1cc2[nH]c3c(c2c2nonc12)CCCC3
1.7 °C	–	–	–	–	–	O=C(O)c1cc(-c2ccc(-c3ccccc3[N+](=O)[O-])o2)nc2ccc3ccccc3c12
1.2 °C	Active	> 50%	–	–	–	CS(=O)(=O)c1ccc2nc(NC(=O)CCCOc3ccc(Cl)cc3)sc2c1
2.1 °C	Active	> 50%	–	–	–	CCOCCCn1c(=S)[nH]c2cc(C(=O)NCC3COc4ccccc4O3)ccc2c1=O (stereo not drawn)
2.7 °C	inactive	> 50%	> 50%	> 50%	> 50%	CCC(=O)Nc1nc(C)c(-c2csc(Nc3cc(OC)ccc3OC)n2)s1
0.4 °C	–	–	–	–	–	Cc1ccc(C(=O)CSc2nnc(-c3ccncc3)[nH]2)c(C)c1
